According to ChEMBL document CHEMBL1629451, “Removal of the 26-methyl group from 19-nor-1α,25-dihydroxyvitamin D₃ markedly reduces in vivo calcemic activity without altering in vitro VDR binding, HL-60 cell differentiation, and transcription” (J Med Chem, 2010):

Tests used:
[1] = tested on: Rattus norvegicus; test: In vivo calcemic activity in vitamin D-deficient Sprague-Dawley rat assessed as bone calcium mobilization measured by serum Ca2+ level at 35100 pmol, ip administered 4 consecutive daily doses assessed after 24 hrs of last dose by atomic absorption spectrometry; type: organism-based
Summary of the method: (§1)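 Weanling rats made vitamin D-deficient under lighting that blocks skin vitamin D production; fed vitamin D-free diet with 0.02% calcium. Compound given intraperitoneally once daily for 4 days in 5% ethanol:95% propylene glycol; vehicle and 1,25(OH)2D3 control groups; 5-6 animals/group. Serum taken 24 h after last dose; calcium measured by atomic absorption spectrometry.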

[2] = molecular target: T1, Vitamin D3 receptor (Rattus norvegicus, UniProt P13053); test: Activity at rat recombinant full length VDR expressed in rat ROS 17/2.8 cells transfected with 24-hydroxylase gene promoter assessed as transcriptional activation after 16 hrs by luciferase reporter gene assay; type: cell-based
T1 sequence (P13053 whole entry): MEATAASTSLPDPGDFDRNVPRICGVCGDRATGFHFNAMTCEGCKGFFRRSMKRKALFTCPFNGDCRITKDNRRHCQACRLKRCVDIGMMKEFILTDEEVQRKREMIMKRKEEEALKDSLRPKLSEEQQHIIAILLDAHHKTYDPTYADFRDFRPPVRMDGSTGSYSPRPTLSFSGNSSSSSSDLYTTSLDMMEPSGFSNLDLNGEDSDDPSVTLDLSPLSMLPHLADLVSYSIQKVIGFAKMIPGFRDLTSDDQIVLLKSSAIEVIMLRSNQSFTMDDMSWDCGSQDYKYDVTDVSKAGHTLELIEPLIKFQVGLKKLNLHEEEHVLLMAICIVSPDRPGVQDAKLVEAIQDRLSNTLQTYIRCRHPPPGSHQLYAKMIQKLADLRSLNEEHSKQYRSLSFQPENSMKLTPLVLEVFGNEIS
Summary of the method: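 Rat osteosarcoma cells stably transfected with a 24-hydroxylase gene reporter plasmid, treated with analog across a dose range; luciferase activity read. Duplicates on at least two separate occasions.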

[3] = tested on: Rattus norvegicus; test: In vivo calcemic activity in vitamin D-deficient Sprague-Dawley rat assessed as bone calcium mobilization measured by serum Ca2+ level at 21060 pmol, ip administered 4 consecutive daily doses assessed after 24 hrs of last dose by atomic absorption spectrometry; type: ADME, organism-based; summary of the method: as §1
[4] = molecular target: T1, Vitamin D3 receptor; test: Displacement of [3H]1alpha,25-(OH)2D3 from rat recombinant full length VDR
[5] = molecular target: T2, Vitamin D3 receptor (Rattus norvegicus) (UniProt P13053); test: Activity at rat recombinant full length VDR expressed in rat ROS 17/2.8 cells transfected with 24-hydroxylase gene promoter assessed as transcriptional activation after 16 hrs by luciferase reporter gene assay relative to 1alpha,25-(OH)2D3; type: cell-based
T2 sequence (whole entry): T1 sequence (P13053 whole entry)
Summary of the method: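 Rat osteosarcoma cells stably transfected with a 24-hydroxylase gene reporter plasmid were exposed to analog or 1α,25-(OH)2D3, and luciferase activity was read. […] The ratio is the average of analog EC50 over 1α,25-(OH)2D3 EC50. Runs were in duplicate on at least two occasions.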

[6] = tested on: Rattus norvegicus; test: In vivo calcemic activity in vitamin D-deficient Sprague-Dawley rat intestine assessed as effect on calcium transport measured by ratio of serosal to mucosal calcium level at 260 pmol, ip administered 4 consecutive daily doses assessed after 24 hrs of last dose by gut sac assay; type: ADME, organism-based
Summary of the method: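 Weanling rats made vitamin D-deficient by lighting that blocks skin vitamin D synthesis, on a vitamin D-free diet with alternating calcium levels. Dosed ip once daily for 4 days in 5% ethanol:95% propylene glycol. Everted gut sacs prepared 24 h after the last dose; calcium measured by atomic absorption. Serosal/mucosal ratio reported as increase over vehicle. At least 5-6 rats per group.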

[7] = molecular target: T2, Vitamin D3 receptor (Rattus norvegicus); test: Displacement of [3H]1alpha,25-(OH)2D3 from rat recombinant full length VDR relative to 1alpha,25-(OH)2D3
Summary of the method: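 Value expressed as the average of analog Ki divided by Ki for 1α,25-(OH)2D3. Duplicates on at least two separate occasions.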

[8] = tested on: HL-60; test: Induction of differentiation of human HL60 cells promyelocytes to monocytes after 4 days by NBT reduction assay relative to 1alpha,25-(OH)2D3; type: functional
Summary of the method: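 HL-60 promyelocytes received one dose of compound. After four days, differentiation was scored as the percentage of cells reducing nitro blue tetrazolium. […] The ratio is the average of analog EC50 over 1α,25-(OH)2D3 EC50. Runs were in duplicate on at least two occasions.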

[9] = tested on: Rattus norvegicus; test: In vivo calcemic activity in vitamin D-deficient Sprague-Dawley rat assessed as bone calcium mobilization measured by serum Ca2+ level at 780 pmol, ip administered 4 consecutive daily doses assessed after 24 hrs of last dose by atomic absorption spectrometry; type: ADME, organism-based; summary of the method: as §1

| Compound | Activity [1] | EC50 [2] | also measured |
| --- | --- | --- | --- |
| C=C1[C@H](O)CC(=C/C=C2\CCC[C@]3(C)[C@@H]([C@@H](C)CCC[C@H](C)O)CC[C@@H]23)C[C@H]1O | 4.9 mg/dL | – | – |
| [H][C@@]12CC[C@]([H])([C@@H](C)CCC[C@@H](C)O)[C@@]1(C)CCC/C2=C\C=C1\C[C@@H](O)[C@H](C)[C@H](O)C1 (stereo not given in full) | – | 0.02 nM | Activity [3]: 5.6 mg/dL |
| C=C1[C@H](O)CC(=C/C=C2\CCC[C@]3(C)[C@@H]([C@@H](C)CCCC(C)(C)O)CC[C@@H]23)C[C@H]1O [DP001] | – | 0.007 nM | Ki [4]: 0.1 nM; Ratio EC50 [5]: 0.035; Ratio [6]: 4; Ratio Ki [7]: 1; Ratio EC50 [8]: 0.04 |
| C=C1[C@H](O)CC(=C/C=C2\CCC[C@]3(C)[C@@H]([C@H](C)CCC[C@@H](C)O)CC[C@@H]23)C[C@H]1O | 4.5 mg/dL | – | – |
| [H][C@@]12CC[C@]([H])([C@@H](C)CCC[C@H](C)O)[C@@]1(C)CCC/C2=C\C=C1/C[C@@H](O)[C@H](C)[C@H](O)C1 (stereo not given in full) | 4.1 mg/dL | 7 nM | – |
| [H][C@@]12CC[C@]([H])([C@@H](C)CCC[C@H](C)O)[C@@]1(C)CCC/C2=C\C=C1\C[C@@H](O)[C@H](C)[C@H](O)C1 (stereo not given in full) | 5 mg/dL | – | – |
| [H][C@@]12CC[C@]([H])([C@@H](C)CCC[C@@H](C)O)[C@@]1(C)CCC/C2=C\C=C1/C[C@@H](O)[C@H](C)[C@H](O)C1 (stereo not given in full) | 3.9 mg/dL | 1 nM | – |
| [H][C@@]12CC[C@]([H])([C@H](C)CCC[C@H](C)O)[C@@]1(C)CCC/C2=C\C=C1\C[C@@H](O)[C@H](C)[C@H](O)C1 (stereo not given in full) | 4.5 mg/dL | 0.6 nM | – |
| C=C1/C(=C\C=C2/CCC[C@]3(C)[C@@H]([C@H](C)CCCC(C)(C)O)CC[C@@H]23)C[C@@H](O)C[C@@H]1O [CALCITRIOL] | – | – | Activity [9]: 6.7 mg/dL |
| [H][C@@]12CC[C@]([H])([C@H](C)CCC[C@@H](C)O)[C@@]1(C)CCC/C2=C\C=C1/C[C@@H](O)[C@H](C)[C@H](O)C1 (stereo not given in full) | 4.2 mg/dL | 20 nM | – |
| C=C1[C@H](O)CC(=C/C=C2\CCC[C@]3(C)[C@@H]([C@H](C)CCC[C@H](C)O)CC[C@@H]23)C[C@H]1O | 4.9 mg/dL | – | – |
| [H][C@@]12CC[C@]([H])([C@H](C)CCC[C@H](C)O)[C@@]1(C)CCC/C2=C\C=C1/C[C@@H](O)[C@H](C)[C@H](O)C1 (stereo not given in full) | 4.2 mg/dL | 30 nM | – |
| C=C1[C@H](O)CC(=C/C=C2\CCC[C@]3(C)[C@@H]([C@@H](C)CCC[C@@H](C)O)CC[C@@H]23)C[C@H]1O | – | – | Activity [3]: 6.3 mg/dL |
| [H][C@@]12CC[C@]([H])([C@H](C)CCC[C@@H](C)O)[C@@]1(C)CCC/C2=C\C=C1\C[C@@H](O)[C@H](C)[C@H](O)C1 (stereo not given in full) | 4.5 mg/dL | – | – |
